Assay results as given in ChEMBL document CHEMBL1255444, “In vitro antibacterial activities of JNJ-Q2, a new broad-spectrum fluoroquinolone” (Antimicrob Agents Chemother, 2010).
In brackets after ≈: the same amount, converted by molar mass. Activity calls are given as the source filed them. No cut-off for these calls is given here.

Key:
[1] = tested on: Streptococcus pneumoniae; assay: Antibacterial activity against Streptococcus pneumoniae isolate OC7348 assessed as log reduction in bacterial growth at 4 times MIC measured at 24 hrs by time-kill assay; format: functional
Outline: (§1)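 Drug was diluted from 50× stocks made in water or acidified water. Samples were taken at 6 and 24 h and serially diluted onto TSA-5% sheep blood plates. Plates were incubated 20–24 h at 37°C in 5% CO2 before counting CFU. Log10 titer change is given relative to the starting inoculum.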

[2] = tested on: Serratia marcescens; assay: Antibacterial activity against Serratia marcescens by broth microdilution method; format: functional
Outline: (§2)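 MICs by CLSI M07-A7 broth microdilution in cation-adjusted Mueller-Hinton medium. For S. pneumoniae the medium was supplemented with 5% lysed horse blood. CLSI quality control strains were run alongside as appropriate.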

[3] = tested on: Streptococcus pneumoniae; assay: Antibacterial activity against Streptococcus pneumoniae isolate OC7189 assessed as log reduction in bacterial growth at 4 times MIC measured at 6 hrs by time-kill assay; format: functional; outline: as §1
[4] = tested on: Staphylococcus aureus; assay: Antibacterial activity against methicillin-resistant Staphylococcus aureus isolate OC4222 harboring gyrA S84L and parC S80F mutant gene assessed as log reduction in bacterial growth at 2 times MIC measured at 24 hrs by time-kill assay; format: functional
Outline: (§3)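 Overnight MRSA cultures were diluted into fresh cation-adjusted Mueller-Hinton broth to about 5 × 10^6 CFU/ml. […] Samples were plated serially diluted on trypticase soy agar, and CFU were counted after 20-24 h at 37°C. Value is the log10 decrease at 24 h from the starting inoculum; detection limit 100 CFU.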

[5] = tested on: Streptococcus pneumoniae; assay: Antibacterial activity against Streptococcus pneumoniae R6 by agar dilution method; format: functional
Outline: (§4)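 MICs for the resistance-selection studies were determined by CLSI agar dilution on Mueller-Hinton medium. For S. pneumoniae the medium was supplemented with 5% lysed horse blood. For MRSA fluctuation-assay strains an arithmetic agar dilution scheme was used for a more precise MIC.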

[6] = tested on: Streptococcus pneumoniae; assay: Antibacterial activity against Streptococcus pneumoniae isolate OC5462 assessed as log reduction in bacterial growth at 4 times MIC measured at 6 hrs by time-kill assay; format: functional; outline: as §1
[7] = tested on: Streptococcus pneumoniae; assay: Antibacterial activity against Streptococcus pneumoniae isolate OC7376 assessed as log reduction in bacterial growth at 4 times MIC measured at 6 hrs by time-kill assay; format: functional; outline: as §1
[8] = tested on: Klebsiella aerogenes; assay: Antibacterial activity against Enterobacter aerogenes by broth microdilution method; format: functional; outline: as §2
[9] = tested on: Streptococcus pneumoniae; assay: Antibacterial activity against Streptococcus pneumoniae isolate OC7368 by broth microdilution method; format: functional
Outline: (§5)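 CLSI M07-A7 broth microdilution MIC. Medium was cation-adjusted Mueller-Hinton broth. For S. pneumoniae it was Mueller-Hinton supplemented with 5% lysed horse blood. CLSI quality-control strains were included as appropriate.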

[10] = tested on: Streptococcus pneumoniae; assay: Antibacterial activity against Streptococcus pneumoniae isolate OC6790 assessed as log reduction in bacterial growth at 2 times MIC measured at 6 hrs by time-kill assay; format: functional; outline: as §1
[11] = tested on: Streptococcus pneumoniae; assay: Antibacterial activity against Streptococcus pneumoniae isolate OC7376 by broth microdilution method; format: functional; outline: as §5
[12] = tested on: Streptococcus pneumoniae; assay: Antibacterial activity against Streptococcus pneumoniae isolate OC5462 assessed as log reduction in bacterial growth at 2 times MIC measured at 6 hrs by time-kill assay; format: functional; outline: as §1
[13] = tested on: Streptococcus pneumoniae; assay: Antibacterial activity against Streptococcus pneumoniae OC7453 harboring gyrA S81F mutant gene by agar dilution method; format: functional; outline: as §4
[14] = tested on: Streptococcus pneumoniae; assay: Antibacterial activity against Streptococcus pneumoniae isolate OC7348 by broth microdilution method; format: functional; outline: as §5
[15] = tested on: Streptococcus pneumoniae; assay: Antibacterial activity against Streptococcus pneumoniae OC7452 harboring parC S79Y mutant gene by agar dilution method; format: functional; outline: as §4
[16] = tested on: Streptococcus pneumoniae; assay: Antibacterial activity against Streptococcus pneumoniae isolate OC6608 by broth microdilution method; format: functional; outline: as §5
[17] = tested on: Staphylococcus aureus; assay: Antibacterial activity against methicillin-resistant Staphylococcus aureus isolate OC17042 harboring gyrA S84L/G106D, parC S80F and parE D732N mutant gene by broth microdilution method; format: functional; outline: as §5
[18] = tested on: Staphylococcus aureus; assay: Antibacterial activity against methicillin-resistant Staphylococcus aureus isolate OC11521 harboring gyrA S84L/S85P, parC E84G mutant gene assessed as log reduction in bacterial growth at 2 times MIC measured at 24 hrs by time-kill assay; format: functional; outline: as §3
[19] = tested on: Staphylococcus aureus; assay: Antibacterial activity against methicillin-resistant Staphylococcus aureus isolate OC8530 harboring gyrA S84L and parC I143V mutant gene by broth microdilution method; format: functional
Outline: (§6)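 CLSI M07-A7 broth microdilution MIC in cation-adjusted Mueller-Hinton medium. For S. pneumoniae the medium was supplemented with 5% lysed horse blood. CLSI quality-control strains were included as appropriate.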

[20] = tested on: Streptococcus pneumoniae; assay: Antibacterial activity against Streptococcus pneumoniae isolate OC6790 assessed as log reduction in bacterial growth at 2 times MIC measured at 24 hrs by time-kill assay; format: functional; outline: as §1
[21] = Antibacterial activity against Streptococcus sp. group C by broth microdilution method; format: functional
Outline: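 MICs by broth microdilution following CLSI M07-A7 in cation-adjusted Mueller-Hinton medium, using isolates from the J&JPRD culture collection. CLSI quality control strains were included as appropriate.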

[22] = tested on: Staphylococcus aureus; assay: Antibacterial activity against methicillin-resistant Staphylococcus aureus isolate OC17042 harboring gyrA S84L/G106D, parC S80F and parE D732N mutant gene assessed as log reduction in bacterial growth at 4 times MIC measured at 24 hrs by time-kill assay; format: functional; outline: as §3
[23] = tested on: Streptococcus pneumoniae; assay: Antibacterial activity against Streptococcus pneumoniae isolate OC5462 assessed as log reduction in bacterial growth at 2 times MIC measured at 24 hrs by time-kill assay; format: functional; outline: as §1
[24] = tested on: Streptococcus pneumoniae; assay: Antibacterial activity against Streptococcus pneumoniae isolate OC7189 assessed as log reduction in bacterial growth at 4 times MIC measured at 24 hrs by time-kill assay; format: functional; outline: as §1
[25] = tested on: Staphylococcus aureus; assay: Antibacterial activity against methicillin-resistant Staphylococcus aureus isolate OC11150 harboring gyrA S84L and parC S80Y mutant gene by agar dilution method; format: functional; outline: as §4
[26] = tested on: Streptococcus pneumoniae; assay: Ratio of Ciprofloxacin MIC90 to compound MIC90 for ciprofloxacin-resistant Streptococcus pneumoniae; format: functional
[27] = tested on: Streptococcus pneumoniae; assay: Antibacterial activity against Streptococcus pneumoniae isolate OC6585 assessed as log reduction in bacterial growth at 4 times MIC measured at 6 hrs by time-kill assay; format: functional; outline: as §1
[28] = tested on: Staphylococcus aureus; assay: Antibacterial activity against methicillin-resistant Staphylococcus aureus isolate OC15425 harboring gyrA S84L and parC S80F mutant gene by agar dilution method; format: functional; outline: as §4
[29] = tested on: Streptococcus pneumoniae; assay: Antibacterial activity against multidrug resistant Streptococcus pneumoniae by broth microdilution method; format: functional, organism-based; outline: as §6
[30] = tested on: Streptococcus pneumoniae; assay: Antibacterial activity against Streptococcus pneumoniae isolate OC7348 assessed as log reduction in bacterial growth at 2 times MIC measured at 6 hrs by time-kill assay; format: functional; outline: as §1
[31] = tested on: Streptococcus pneumoniae; assay: Antibacterial activity against Streptococcus pneumoniae isolate OC7376 assessed as log reduction in bacterial growth at 4 times MIC measured at 24 hrs by time-kill assay; format: functional; outline: as §1
[32] = tested on: Providencia stuartii; assay: Ratio of Levofloxacin MIC90 to compound MIC90 for Providencia stuartii; format: functional
[33] = tested on: Streptococcus pneumoniae; assay: Ratio of Moxifloxacin MIC90 to compound MIC90 for ciprofloxacin-resistant Streptococcus pneumoniae; format: functional
[34] = tested on: Streptococcus pneumoniae; assay: Antibacterial activity against Streptococcus pneumoniae isolate OC6610 assessed as log reduction in bacterial growth at 2 times MIC measured at 24 hrs by time-kill assay; format: functional; outline: as §1
[35] = tested on: Streptococcus pneumoniae; assay: Antibacterial activity against Streptococcus pneumoniae isolate OC6790 by broth microdilution method; format: functional; outline: as §5

COc1c(N2CCC/C(=C(\F)CN)C2)c(F)cc2c(=O)c(C(=O)O)cn(C3CC3)c12 [ACORAFLOXACIN]
deltalog10CFU/ml [1]: 6.5
MIC50 [2]: 0.5 µg/mL (≈ 1.19 µM)
MIC90 [2]: 1 µg/mL (≈ 2.38 µM)
deltalog10CFU/ml [3]: 4.2
deltalog10CFU/ml [4]: 5.9
MIC [5]: 0.015 µg/mL (≈ 0.0358 µM)
deltalog10CFU/ml [6]: 3.4
deltalog10CFU/ml [7]: 5.3
MIC50 [8]: 0.12 µg/mL (≈ 0.286 µM)
MIC90 [8]: 0.25 µg/mL (≈ 0.596 µM)
MIC [9]: 0.12 µg/mL (≈ 0.286 µM)
deltalog10CFU/ml [10]: 3.6
MIC [11]: 0.12 µg/mL (≈ 0.286 µM)
deltalog10CFU/ml [12]: 3.2
MIC [13]: 0.03 µg/mL (≈ 0.0715 µM)
MIC [14]: 0.12 µg/mL (≈ 0.286 µM)
MIC [15]: 0.015 µg/mL (≈ 0.0358 µM)
MIC [16]: 0.06 µg/mL (≈ 0.143 µM)
MIC [17]: 0.5 µg/mL (≈ 1.19 µM)
deltalog10CFU/ml [18]: 2.3
MIC [19]: 0.25 µg/mL (≈ 0.596 µM)
deltalog10CFU/ml [20]: 7.2
MIC50 [21]: 0.008 µg/mL (≈ 0.0191 µM)
MIC90 [21]: 0.015 µg/mL (≈ 0.0358 µM)
deltalog10CFU/ml [22]: 3.5
deltalog10CFU/ml [23]: 3.3
deltalog10CFU/ml [24]: 7.2
MIC [25]: 0.12 µg/mL (≈ 0.286 µM)
Ratio [26]: 9
deltalog10CFU/ml [27]: 4.3
MIC [28]: 0.12 µg/mL (≈ 0.286 µM)
Activity [29]: Active
deltalog10CFU/ml [30]: 3.8
deltalog10CFU/ml [31]: 6.3
Ratio [32]: 16
Ratio [33]: 9
deltalog10CFU/ml [34]: 5
MIC [35]: 0.12 µg/mL (≈ 0.286 µM)
